Assay results taken from ChEMBL document CHEMBL4842326, “Design, synthesis and biological evaluation of 3, 4-disubstituted-imidazolidine-2, 5-dione derivatives as HDAC6 selective inhibitors” (Eur J Med Chem, 2021).
pIC50: −log10 of the molar value.

Legend:
[1] = target: T1, Protein deacetylase HDAC6 (Homo sapiens, UniProt Q9UBN7); test: Inhibition of HDAC6 (unknown origin) using Ac-LeuGlyLy-s(Ac)-AMC as substrate preincubated for 10 mins followed by substrate addition and further incubated for 2 hrs by fluorescence microtiter plate reader assay
T1 sequence (Q9UBN7 whole entry): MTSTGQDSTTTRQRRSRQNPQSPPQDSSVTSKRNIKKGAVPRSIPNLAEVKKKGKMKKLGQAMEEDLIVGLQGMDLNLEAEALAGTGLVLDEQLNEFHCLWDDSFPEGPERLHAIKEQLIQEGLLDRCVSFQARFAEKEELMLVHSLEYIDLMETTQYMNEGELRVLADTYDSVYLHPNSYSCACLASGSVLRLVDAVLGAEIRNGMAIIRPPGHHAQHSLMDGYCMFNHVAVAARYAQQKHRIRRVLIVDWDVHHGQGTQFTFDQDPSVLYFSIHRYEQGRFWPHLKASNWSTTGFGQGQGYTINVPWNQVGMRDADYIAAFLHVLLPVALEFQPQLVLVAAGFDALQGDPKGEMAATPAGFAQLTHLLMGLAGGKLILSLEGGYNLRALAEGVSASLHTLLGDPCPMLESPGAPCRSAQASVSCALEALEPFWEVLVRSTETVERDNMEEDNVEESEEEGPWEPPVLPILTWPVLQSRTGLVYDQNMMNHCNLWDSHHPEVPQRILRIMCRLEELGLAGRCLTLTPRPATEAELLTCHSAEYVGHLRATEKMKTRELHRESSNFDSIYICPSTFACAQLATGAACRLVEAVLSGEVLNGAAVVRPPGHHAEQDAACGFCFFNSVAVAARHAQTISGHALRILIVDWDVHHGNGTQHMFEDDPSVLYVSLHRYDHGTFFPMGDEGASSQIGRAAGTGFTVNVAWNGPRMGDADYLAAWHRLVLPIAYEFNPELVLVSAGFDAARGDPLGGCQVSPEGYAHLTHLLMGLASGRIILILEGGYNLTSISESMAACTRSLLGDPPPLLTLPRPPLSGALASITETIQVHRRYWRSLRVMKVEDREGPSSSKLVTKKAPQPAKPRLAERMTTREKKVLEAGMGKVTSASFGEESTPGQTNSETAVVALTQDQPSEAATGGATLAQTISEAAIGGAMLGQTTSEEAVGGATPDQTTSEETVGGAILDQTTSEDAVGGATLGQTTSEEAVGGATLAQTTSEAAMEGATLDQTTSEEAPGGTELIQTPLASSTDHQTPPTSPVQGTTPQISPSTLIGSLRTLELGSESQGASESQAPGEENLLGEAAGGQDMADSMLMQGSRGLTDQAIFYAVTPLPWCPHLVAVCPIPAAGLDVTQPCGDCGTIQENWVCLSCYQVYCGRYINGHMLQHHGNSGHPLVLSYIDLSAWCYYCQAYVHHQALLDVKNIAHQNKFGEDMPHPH

[2] = test system: HL-60; test: Antiproliferative activity against human HL-60 cells assessed as inhibition of cell proliferation after 48 hrs by MTT assay; type: functional, cell-based; conditions: HL-60, 48 h
Outline: (§1)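 Leukemia/myeloma lines grown in RPMI1640 with 10% FBS at 37 °C, 5% CO2; seeded at 3500–4000 cells/well, cultured overnight, then exposed to serial dilutions for 48 h.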

[3] = test system: HL-60; test: Induction of apoptosis in human HL-60 cells assessed as viable cells at 3 uM after 48 hrs by Annexin V-FITC/propidium iodide staining based flow cytometric analysis (reference value: 93.4%); type: functional; conditions: read-out: Activity
Outline: (§2)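 HL-60 cells (1 × 10^6/well) exposed 48 h to compound dilutions, collected, PBS-washed, resuspended in Annexin V-FITC binding buffer, stained with propidium iodide and Annexin V-FITC for 15 min, then analysed by flow cytometry.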

[4] = Cytotoxicity against human GEC1 cells assessed as decrease in cell viability after 48 hrs by MTT assay; type: cell-based; conditions: GEC1, 48 h
Outline: (§3)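 Normal cells: HUVECs in RPMI1640 with 10% FBS plus 0.1% heparin, GEC-1 in RPMI1640 with 10% FBS. Seeded 8 h, then treated with serial dilutions for 48 h; 0.5% MTT for 4 h, supernatant removed, DMSO added, absorbance read at 570 nm.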

[5] = test system: KG-1; test: Antiproliferative activity against human KG-1 cells assessed as inhibition of cell proliferation after 48 hrs by MTT assay; type: functional, cell-based; conditions: KG-1, 48 h; outline: as §1
[6] = test system: HEL; test: Antiproliferative activity against human HEL cells assessed as inhibition of cell proliferation after 48 hrs by MTT assay; type: functional, cell-based; outline: as §1
[7] = test system: Jurkat; test: Antiproliferative activity against human Jurkat cells assessed as inhibition of cell proliferation after 48 hrs by MTT assay; type: functional, cell-based; outline: as §1
[8] = test system: HL-60; test: Induction of apoptosis in human HL-60 cells assessed as late apoptotic cells at 3 uM after 48 hrs by Annexin V-FITC/propidium iodide staining based flow cytometric analysis (reference value: 1.45%); type: functional; outline: as §2
[9] = test system: HL-60; test: Induction of apoptosis in human HL-60 cells assessed as early apoptotic cells at 3 uM after 48 hrs by Annexin V-FITC/propidium iodide staining based flow cytometric analysis (reference value: […]%); type: functional
[10] = test system: NCI-H929; test: Antiproliferative activity against human NCI-H929 cells assessed as inhibition of cell proliferation after 48 hrs by MTT assay; type: functional, cell-based; conditions: NCI-H929, 48 h; outline: as §1
[11] = test system: HUVEC; test: Cytotoxicity against human HUVEC cells assessed as decrease in cell viability after 48 hrs by MTT assay; type: cell-based; outline: as §3
[12] = target: T2, Histone deacetylase 2 (Homo sapiens, UniProt Q92769); test: Inhibition of HDAC2 (unknown origin)
[13] = target: Histone deacetylase 3 (Homo sapiens, UniProt O15379); test: Inhibition of HDAC3 (unknown origin)
[14] = target: T3, Histone deacetylase 8 (Homo sapiens, UniProt Q9BY41); test: Inhibition of HDAC8 (unknown origin)
T3 sequence (Q9BY41 whole entry): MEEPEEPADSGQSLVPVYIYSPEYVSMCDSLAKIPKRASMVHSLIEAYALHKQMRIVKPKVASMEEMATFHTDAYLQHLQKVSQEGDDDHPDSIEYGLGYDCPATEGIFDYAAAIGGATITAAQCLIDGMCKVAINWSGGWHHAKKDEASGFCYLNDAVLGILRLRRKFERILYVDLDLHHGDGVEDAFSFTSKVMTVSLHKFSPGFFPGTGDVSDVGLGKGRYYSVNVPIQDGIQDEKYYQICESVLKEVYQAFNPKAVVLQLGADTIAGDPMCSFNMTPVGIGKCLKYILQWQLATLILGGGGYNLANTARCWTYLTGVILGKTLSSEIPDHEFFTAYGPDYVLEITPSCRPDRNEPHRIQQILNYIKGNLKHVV

[15] = target: T4, Histone deacetylase 1 (Homo sapiens, UniProt Q13547); test: Inhibition of HDAC1 (unknown origin)
[16] = target: T3, Histone deacetylase 8; test: Inhibition of HDAC8 (unknown origin) using Ac-LeuGlyLys(tfa)-AMC as substrate preincubated for 10 mins followed by substrate addition and further incubated for incubated for 1 hrs by fluorescence microtiter plate reader assay
[17] = target: T2, Histone deacetylase 2
[18] = target: T4, Histone deacetylase 1; test: Inhibition of HDAC1 (unknown origin) using Ac-LeuGlyLys(Ac)-AMC as substrate preincubated for 10 mins followed by substrate addition and further incubated for incubated for 1 hrs by fluorescence microtiter plate reader assay
[19] = organism: Homo sapiens; test: Selectivity ratio of IC50 for HDAC2 (unknown origin) to IC50 for HDAC6 (unknown origin)
[20] = organism: Homo sapiens; test: Selectivity ratio of IC50 for HDAC1 (unknown origin) to IC50 for HDAC6 (unknown origin)
[21] = organism: Homo sapiens; test: Selectivity ratio of IC50 for HDAC8 (unknown origin) to IC50 for HDAC6 (unknown origin)

T4 sequence (Q13547 whole entry): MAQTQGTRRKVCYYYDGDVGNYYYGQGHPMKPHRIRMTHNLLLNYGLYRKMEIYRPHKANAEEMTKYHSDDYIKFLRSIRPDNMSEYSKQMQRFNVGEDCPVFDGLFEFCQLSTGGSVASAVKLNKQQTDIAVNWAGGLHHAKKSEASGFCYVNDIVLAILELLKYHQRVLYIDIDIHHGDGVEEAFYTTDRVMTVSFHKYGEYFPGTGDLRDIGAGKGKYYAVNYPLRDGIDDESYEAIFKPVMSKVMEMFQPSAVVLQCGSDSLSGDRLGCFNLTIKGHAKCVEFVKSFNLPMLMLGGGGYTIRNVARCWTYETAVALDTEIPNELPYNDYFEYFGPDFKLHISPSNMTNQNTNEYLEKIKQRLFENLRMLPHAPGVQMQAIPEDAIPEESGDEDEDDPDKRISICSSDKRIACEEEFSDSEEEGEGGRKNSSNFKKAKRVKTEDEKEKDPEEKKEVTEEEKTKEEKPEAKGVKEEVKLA
T2 sequence (Q92769 whole entry): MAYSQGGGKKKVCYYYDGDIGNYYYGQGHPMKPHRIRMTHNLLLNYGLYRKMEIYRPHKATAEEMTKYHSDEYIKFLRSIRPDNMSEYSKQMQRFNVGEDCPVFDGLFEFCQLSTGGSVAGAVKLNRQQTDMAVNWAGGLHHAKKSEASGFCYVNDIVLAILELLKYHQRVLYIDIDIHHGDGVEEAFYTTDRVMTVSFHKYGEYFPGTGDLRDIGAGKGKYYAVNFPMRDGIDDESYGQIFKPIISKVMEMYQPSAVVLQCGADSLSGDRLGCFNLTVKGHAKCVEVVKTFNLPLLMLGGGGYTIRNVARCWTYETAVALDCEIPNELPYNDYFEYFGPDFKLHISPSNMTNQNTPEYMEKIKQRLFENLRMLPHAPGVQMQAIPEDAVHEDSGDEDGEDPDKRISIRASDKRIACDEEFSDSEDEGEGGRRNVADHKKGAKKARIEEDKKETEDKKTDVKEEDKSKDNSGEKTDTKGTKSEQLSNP
Chain of Histone deacetylase 3 (O15379 whole entry): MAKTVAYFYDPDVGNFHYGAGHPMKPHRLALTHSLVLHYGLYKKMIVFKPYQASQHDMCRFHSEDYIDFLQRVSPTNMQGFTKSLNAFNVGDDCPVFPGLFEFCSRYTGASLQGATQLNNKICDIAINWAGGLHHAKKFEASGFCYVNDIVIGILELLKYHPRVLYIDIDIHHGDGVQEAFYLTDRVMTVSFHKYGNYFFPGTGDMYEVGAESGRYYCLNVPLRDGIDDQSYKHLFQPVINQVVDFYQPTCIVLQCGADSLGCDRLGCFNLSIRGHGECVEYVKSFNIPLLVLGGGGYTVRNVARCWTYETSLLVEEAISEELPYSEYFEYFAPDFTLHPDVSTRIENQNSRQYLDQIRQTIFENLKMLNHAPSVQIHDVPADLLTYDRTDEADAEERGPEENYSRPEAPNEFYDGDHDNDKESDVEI

Structure (SMILES)	pIC50 [1]	further results
CN1CCc2c(c3ccccc3n2Cc2ccc(C(=O)NO)cc2)C1 [TUBASTATIN A]	–	pIC50 [2]: 5.39; viability at 3 µM [3]: 87.6%; pIC50 [4]: 4.31; pIC50 [5]: 5.05; pIC50 [6]: 5.09; pIC50 [7]: 4.84; Activity [8]: 6.24%; Activity [9]: 6.12%; pIC50 [10]: 4.81; pIC50 [11]: 4.16
COc1ccc(CC2(c3ccccc3)NC(=O)N(Cc3ccc(C(=O)NO)cc3)C2=O)cc1 (racemic)	7.14	–
CC(C)(C)OC(=O)Nc1ccc(-c2cc(NC(=O)CCCCCCC(=O)NO)no2)cc1	–	pIC50 [12]: 6.60; pIC50 [13]: 9.38; pIC50 [14]: 5.16; pIC50 [15]: 6.57
CN1CC(=O)N(Cc2ccc(C(=O)NO)cc2)C1=O	6.93	–
CCCN1C(=O)N(Cc2ccc(C(=O)NO)cc2)C(=O)C1Cc1ccccc1 (racemic)	7.24	–
O=C(NO)c1ccc(CN2C(=O)NC(Cc3ccc4ccccc4c3)(c3ccccc3)C2=O)cc1 (racemic)	7.13	–
O=C(NO)c1ccc(CN2C(=O)NC(Cc3cccc4ccccc34)(c3ccccc3)C2=O)cc1 (racemic)	7.04	–
CC(C)(C)c1ccc(CC2(c3ccccc3)NC(=O)N(Cc3ccc(C(=O)NO)cc3)C2=O)cc1 (racemic)	6.94	–
CC1(c2ccccc2)NC(=O)N(Cc2ccc(C(=O)NO)cc2)C1=O (racemic)	7.13	–
O=C(NO)c1ccc(CN2C(=O)NC(Cc3ccc(Cl)cc3)(c3ccccc3)C2=O)cc1 (racemic)	7.27	–
COc1ccc(CN2C(=O)N(Cc3ccc(C(=O)NO)cc3)C(=O)C2Cc2ccccc2)cc1 (racemic)	6.99	–
O=C(NO)c1ccc(CN2C(=O)NC(Cc3ccccc3)(c3ccccc3)C2=O)cc1 (racemic)	7.14	–
CC(C)(C)c1ccc(CN2C(=O)N(Cc3ccc(C(=O)NO)cc3)C(=O)C2Cc2ccccc2)cc1 (racemic)	6.86	–
CN1C(=O)N(Cc2ccc(C(=O)NO)cc2)C(=O)C1Cc1ccccc1 (racemic)	6.97	–
CC(C)CC1C(=O)N(Cc2ccc(C(=O)NO)cc2)C(=O)N1Cc1ccccc1 (racemic)	6.89	–
CC(C)CC1C(=O)N(Cc2ccc(C(=O)NO)cc2)C(=O)N1C (racemic)	6.60	–
CCCN1C(=O)N(Cc2ccc(C(=O)NO)cc2)C(=O)C1CC(C)C (racemic)	6.76	–
Cc1ccc(CC2(c3ccccc3)NC(=O)N(Cc3ccc(C(=O)NO)cc3)C2=O)cc1 (racemic)	7.08	–

Second part, led by results:

pIC50 [1]	Structure (SMILES)	further results
7.69	O=C(NO)c1ccc(CN2C(=O)C(Cc3ccccc3)N(CCc3ccccc3)C2=O)cc1 (racemic)	–
7.86	O=C(NO)c1ccc(CN2C(=O)C(Cc3ccccc3)N(Cc3ccncc3)C2=O)cc1 (racemic)	–
7.54	O=C(NO)c1ccc(CN2C(=O)C(Cc3ccccc3)N(Cc3cccc4ccccc34)C2=O)cc1 (racemic)	–
7.60	O=C(NO)c1ccc(CN2C(=O)C(Cc3ccccc3)N(Cc3ccc4ccccc4c3)C2=O)cc1 (racemic)	–
7.55	COc1ccc(CN2CC(=O)N(Cc3ccc(C(=O)NO)cc3)C2=O)cc1	–
7.66	O=C(NO)c1ccc(CN2C(=O)CN(CCc3ccccc3)C2=O)cc1	–
7.61	O=C(NO)c1ccc(CN2C(=O)NC(CCc3ccccc3)(c3ccccc3)C2=O)cc1 (racemic)	–
8.08	O=C(NO)c1ccc(CN2C(=O)CN(Cc3ccc(Cl)cc3)C2=O)cc1	pIC50 [16]: 6.00; pIC50 [17]: 5.97; pIC50 [18]: 6.06
7.27	CCCN1CC(=O)N(Cc2ccc(C(=O)NO)cc2)C1=O	–
8.22	O=C(NO)c1ccc(CN2C(=O)C(Cc3ccccc3)N(Cc3ccc(Cl)cc3)C2=O)cc1 (racemic)	pIC50 [16]: 5.40; pIC50 [17]: 5.08; pIC50 [18]: 5.09; Ratio IC50 [19]: 1380; Ratio IC50 [20]: 1360; Ratio IC50 [21]: 664
7.67	O=C(NO)c1ccc(CN2C(=O)C(Cc3ccccc3)N(Cc3ccccc3)C2=O)cc1 (racemic)	–
7.42	Cc1ccc(CN2C(=O)N(Cc3ccc(C(=O)NO)cc3)C(=O)C2Cc2ccccc2)cc1 (racemic)	–
7.39	CC(C)(C)c1ccc(CN2CC(=O)N(Cc3ccc(C(=O)NO)cc3)C2=O)cc1	–
7.29	CCCC1(c2ccccc2)NC(=O)N(Cc2ccc(C(=O)NO)cc2)C1=O (racemic)	–
7.88	O=C(NO)c1ccc(CN2C(=O)CN(Cc3ccc4ccccc4c3)C2=O)cc1	–
7.75	Cc1ccc(CN2CC(=O)N(Cc3ccc(C(=O)NO)cc3)C2=O)cc1	–
7.90	O=C(NO)c1ccc(CN2C(=O)CN(Cc3ccccc3)C2=O)cc1	–
8.32	O=C(NO)c1ccc(CN2C(=O)C(Cc3ccccc3)N(Cc3ccccn3)C2=O)cc1 (racemic)	pIC50 [16]: 5.11; pIC50 [17]: 5.29; pIC50 [18]: 5.47
